Measurements from different studies.
Protocols differ between the studies behind these lines.
JAK2 JH1: Tyrosine-protein kinase JAK2, JH1 (JAK2, Homo sapiens, UniProt O60674)
JAK2: Tyrosine-protein kinase JAK2 (JAK2, Homo sapiens, UniProt O60674)

C1=C/COCc2cc(ccc2OCCN2CCCC2)Nc2nccc(n2)-c2cccc(c2)COC/1  remaining signal (JAK2 JH1; cell-free assay; 0.1 µM): 6.8%
CC(C)S(=O)(=O)c1ccc2nccc(Nc3ccc4sc(C5CCCC5)nc4c3)c2c1  activity vs control (JAK2; enzyme activity, inhibitor; 1 µM): 98%
CCCCC(=O)Nc1ccc(-c2ccc3ncn(CCC)c(=O)c3c2)cn1  remaining binding (JAK2 JH1; binding, competition with immobilised ligand; 0.5 µM): 100%
CN1CCN(C(=O)c2ccc(NC(=O)Nc3ccc(N(C)c4ccnc(Nc5ccc(CS(C)(=O)=O)cc5)n4)cc3)cc2)CC1  remaining binding (JAK2 JH1; cell-free assay, competition with immobilised ligand; 1 µM): 4.7%
C#Cc1cc(-c2cc(Nc3nc(N[C@@H](C)c4ccc(F)cn4)ncc3Cl)n[nH]2)ccc1C=O  inhibition (JAK2; enzyme activity, inhibitor; 0.2 µM): 99.7%
COc1ccc2oc(-c3ccc4nc(N)oc4c3)c/c(=N\c3ccccc3NC(=O)CCN)c2c1  remaining binding (JAK2; binding; 1 µM): 96%
C=CC(=O)N1CCC([C@@H]2CCNc3c(C(N)=O)c(-c4ccc(Oc5ccccc5)cc4)nn32)CC1  inhibition (JAK2 JH1; enzyme activity, inhibitor; 1 µM): 12%
N#Cc1ccc(NC(=O)Nc2ccccc2)cc1  remaining binding (JAK2 JH1; cell-free assay, competition with immobilised ligand; 25 µM): 86%
CO[C@@H]1[C@H](N(C)C(=O)c2ccccc2)C[C@H]2O[C@]1(C)n1c3ccccc3c3c4c(c5c6ccccc6n2c5c31)C(=O)NC4  inhibition (JAK2 JH1; enzyme activity, inhibitor; 1 µM): 100%
C[C@H]1CC[C@H](n2c3cnccc3c3cnc(Nc4ccc5c(n4)CCN(C(=O)CO)C5)nc32)CC1  remaining binding (JAK2 JH1; cell-free assay, competition with immobilised ligand; 1 µM): 50%
